KCNK9 inh = human KCNK9 channel inhibition; HEK293 KCNK9, FluxOR thallium flux fluorescence; stronger effect = lower value; B-score at 10 µM; 310,000 compounds, 1.2% hits; AID 488922;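 active means ratio B-score over 3 SD below the library mean, with starting fluorescence within 5 SD of its mean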;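 further: negative B-score means less thallium flux so channel inhibition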
KCNK3 block = human KCNK3 channel inhibition, primary screen | O14649 | CHO-KCNK3 thallium flux, FluxOR fluorescence; stronger effect = lower value | B-score at 10 µM | 340,000 compounds, 0.84% hits | AID 602410;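 active means B-score under library mean minus 4 SD, starting fluorescence ratio at most library mean plus 5 SD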;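 further: more negative B-score means stronger inhibition of thallium flux through KCNK3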
hERG protect = compounds protecting human hERG from proarrhythmic drug block; activation (rescue from dofetilide block), less the hit threshold, % at 10 µM; 310,000 compounds, 0.51% hits; CHO-hERG, FluxOR thallium flux, dofetilide IC70 present; AID 1511; Q12809;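 active means activation above the mean of controls blocked by dofetilide plus 5 SD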;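 further: thallium influx through hERG after potassium depolarization seen as dye fluorescence rise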
KCNQ1 inh = human KCNQ1 channel inhibition; AID 2642; B-score at 10 µM; P51787; 310,000 compounds, 1.3% hits; CHO-K1 KCNQ1, FluxOR thallium flux fluorescence; stronger effect = higher value;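 active means compounds whose thallium flux B-score, printed positive for inhibition, exceeds three library SD while starting fluorescence stays within three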;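 further: channel opened by potassium depolarization with thallium stimulus after 20 min compound exposure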
Target sequence (P51787 whole entry, looked up): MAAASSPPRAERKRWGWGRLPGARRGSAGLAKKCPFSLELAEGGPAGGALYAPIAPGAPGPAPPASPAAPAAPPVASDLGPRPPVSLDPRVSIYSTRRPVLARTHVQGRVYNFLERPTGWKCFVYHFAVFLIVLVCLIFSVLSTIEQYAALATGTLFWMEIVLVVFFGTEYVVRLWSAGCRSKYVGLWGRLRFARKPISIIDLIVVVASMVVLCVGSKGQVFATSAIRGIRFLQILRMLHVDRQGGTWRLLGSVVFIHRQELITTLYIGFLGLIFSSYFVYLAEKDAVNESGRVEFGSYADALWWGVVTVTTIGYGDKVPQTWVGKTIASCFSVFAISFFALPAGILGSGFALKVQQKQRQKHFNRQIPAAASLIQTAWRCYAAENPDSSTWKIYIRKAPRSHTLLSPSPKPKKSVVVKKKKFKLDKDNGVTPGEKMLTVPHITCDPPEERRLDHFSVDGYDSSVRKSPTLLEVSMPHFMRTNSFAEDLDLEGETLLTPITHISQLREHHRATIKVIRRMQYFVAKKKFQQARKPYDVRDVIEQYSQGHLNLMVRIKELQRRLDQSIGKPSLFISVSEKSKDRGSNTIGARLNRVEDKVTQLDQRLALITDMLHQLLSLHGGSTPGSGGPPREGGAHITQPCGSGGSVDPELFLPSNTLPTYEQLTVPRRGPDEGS
Cl transport mod = KCC2 (human) Cl- transport modulation | Q9H2X9 | KCC2 cells, thallium flux FluoZin-2 fluorescence | B-score of Tl+ flux slope (higher = more flux/activation; lower = inhibition) at 10 µM | 190,000 compounds, 2.2% hits;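 active means thallium flux slope and its plate-corrected score both differing from the plate sample mean at a set confidence after two filtering rounds, in either direction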;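 further: slope of fluorescence scaled to starting intensity during 10 to 20 s after thallium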
KCNQ1 pot = potentiators or activators of human KCNQ1 potassium channel | B-score at 10 µM | 310,000 compounds, 0.35% hits | CHO-K1 KCNQ1, thallium flux FluxOR fluorescence; stronger effect = higher value | AID 2648 | P51787;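 active means fluorescence ratio B-score, a plate-corrected score, at least three library SD, with initial intensity B-score within 5 SD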
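Assay system: CHO-K1 cells stably expressing KCNQ1. Medium: assay buffer for compound exposure, DMSO matched across wells. Timing: 37 °C overnight plating, 90-min dark dye load, 20-min compound pretreatment. Signal: kinetic FluxOR fluorescence, 10 s baseline plus 110 s post-stimulus.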
KCNQ1 inh valid = confirmation of human KCNQ1 potassium channel inhibitors. shares compounds with KCNQ1 inh. KCNQ1 cell line, FluxOR thallium flux fluorescence. inhibition, % at 10 µM. 1,600 compounds, 93% hits. AID 588353;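 active means primary screen active, with duplicate mean exceeding buffer control mean plus 3 SD of buffer wells, cut at about 28% in these data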
CHO Tl flux = counter-screen for KCNQ1 inhibitors: effect in parental CHO cells. shares compounds with KCNQ1 inh. parental CHO-K1, FluxOR thallium flux fluorescence ratio; stronger effect = lower value; zero means no signal rise above baseline. fluorescence ratio (Tl flux) at 10 µM. 1,600 compounds, 21% hits. AID 588366;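 active means mean of duplicate thallium-flux fluorescence ratios in parental host cells more than 5 SD below the buffer control mean, cut at about 0.38 in these data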;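 further: ratio is peak minus minimum fluorescence divided by baseline fluorescence; actives read low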
KCNQ1 APC inh = human KCNQ1 inhibition validated by electrophysiology | shares compounds with KCNQ1 inh | KCNQ1-CHO cells, automated patch clamp current | calls only at 10 µM | 490 compounds, 20% hits;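 active means KCNQ1 current drop exceeding 3 SD of negative control wells, seen in both duplicate runs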;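 further: steady state current during a 2 s step from -80 to +40 mV; negative values mean current inhibition and positive values mean potentiation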
KCNQ2 inh = rat KCNQ2 inhibition in KCNQ1 inhibitor specificity screen; shares compounds with KCNQ1 inh; KCNQ2 cells, FluxOR thallium flux fluorescence; inhibition, % at 10 µM; 1,600 compounds, 71% hits; AID 651746;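 active means mean percent inhibition of the KCNQ2 thallium signal more than 5 SD above the buffer-only control wells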;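 further: KCNQ2 expressed in CHO cells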
KCNQ1-KCNE1 inh = KCNQ1 inhibitor that also blocks human KCNQ1/KCNE1 channel. shares compounds with KCNQ1 inh. KCNQ1/KCNE1 cells, FluxOR thallium flux fluorescence. inhibition, % at 10 µM. 1,600 compounds, 77% hits. AID 652147;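 active means mean percent inhibition of duplicate wells above the buffer-only control mean plus 3 SD of those controls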
Hits are given with their value; i = inactive; nt = not tested or not shown; + = active, no number. Hits are enriched below; roughly 4.1% of the tested compounds scored in any of these assays.

SMILES | KCNK9 inh | KCNK3 block | hERG protect | KCNQ1 inh | Cl transport mod | KCNQ1 pot | KCNQ1 inh valid | CHO Tl flux | KCNQ2 inh | KCNQ1-KCNE1 inh | others
Cc1cccc(OCc2nc(C#N)c(N3CC(C)CC(C)C3)o2)c1 (stereo not drawn) | i | -11.8 | i | 8 | nt | i | 103.0 | 0.376 | i | 103.5%
OCC1(Cc2cccc(Cl)c2)CCCN(Cc2ccc(F)c(F)c2)C1 (stereo not drawn) | i | i | i | i | nt | i | nt | nt | nt | nt
CCCc1ccc(C(C)NC(=S)NC2CCCCC2)cc1 (stereo not drawn) | i | i | i | 6 | nt | i | 46 | i | i | i
O=C(CSc1nnc(-c2ccccc2Cl)o1)N1CCCC1 | i | i | i | i | nt | i | nt | nt | nt | nt
O=C(OCC(=O)N(Cc1ccccc1)Cc1ccccc1)c1ccccc1O | nt | i | nt | nt | nt | nt | nt | nt | nt | nt
COc1ccc(Cn2c(=O)[nH]c3cc(C(=O)N4CCN(Cc5ccccc5)CC4)ccc3c2=O)cc1 | i | i | i | i | i | i | nt | nt | nt | nt
CCn1c(O)c(N=NC(=O)CNc2ccc(C)cc2)c2ccccc21 | i | i | i | i | i | i | nt | nt | nt | nt
O=C(CN1CCOCC1)Nc1ccccc1F | i | i | i | i | nt | i | nt | nt | nt | nt
CC(C)(C)c1ccc(C2=CSC3=NCCN23)cc1 | i | i | i | 7 | nt | i | 43 | i | i | 46%
Cc1c(NC(=O)C2CCN(S(=O)(=O)c3cccs3)CC2)c(=O)n(-c2ccccc2)n1C | i | i | i | i | nt | i | nt | nt | nt | nt
O=C(CSc1nc(-c2ccc(F)cc2)nc2ccc(F)cc12)Nc1cccc(C(=O)O)c1 | i | i | i | i | i | i | nt | nt | nt | nt
CCOC(=O)C1=C(CC)Nc2ccccc2N=C1NC(=O)Nc1ccc(Cl)c(Cl)c1 | -6.9 | i | i | 11 | i | i | 116 | i | i | i | KCNQ1 APC inh=i
ClCc1nc2ccccc2n1Cc1ccccc1 | i | i | i | 7 | nt | i | i | i | 84% | i
O=C(NNc1c(Cl)cc(Cl)cc1Cl)c1n[nH]c(=O)c2ccccc12 | i | i | i | i | i | i | nt | nt | nt | nt
Cc1ccc(S(=O)(=O)Nc2ccc(SC(F)F)cc2)c(C)c1 | i | i | i | 6 | i | i | 26 | i | i | 136%
C=C(C)[C@@H]1CC=C(C(=O)O)CC1 | i | i | i | i | i | i | nt | nt | nt | nt
Cc1ccc(CC(=O)c2ccc(Cl)cc2)cc1 | i | i | i | i | i | i | nt | nt | nt | nt
C=C(C)c1cccc(C(C)(C)NC(=O)NC2CCN(Cc3ccccc3)CC2)c1 | i | i | i | i | nt | i | nt | nt | nt | nt
Cc1cc(C(=O)OCc2nnc(-c3ccccc3)o2)c(C)n1-c1ccccc1 | i | i | i | 10 | i | i | 132 | 0.33 | 108% | 173%
Cc1cc(OCc2cc(C(=O)N3CCC(Oc4cccnc4)CC3)no2)cc(C)c1Cl | i | i | i | 13 | nt | i | 148 | 0.37 | 124% | +
O=C(NC1CCCC1)C(c1ccc(F)cc1)N(C(=O)c1csnn1)c1ccccc1F (stereo not drawn) | i | i | i | i | nt | i | nt | nt | nt | nt
Cc1nc(N2CCN(C(=O)c3ccco3)CC2)c(C#N)c2c1CCCC2 | i | i | i | i | nt | i | nt | nt | nt | nt
CC(=O)/C(=N/Nc1ccc([N+](=O)[O-])cc1)N1CCCc2ccccc21 | i | i | i | i | i | i | nt | nt | nt | nt
C=C1CCC2[C@](C)(CO)[C@H](O)CC[C@@]2(C)[C@@H]1C/C=C1\C(=O)OC[C@H]1O (stereo partly drawn) | i | i | i | i | nt | i | nt | nt | nt | nt
CC1CCCCC1NC(=O)C(Cc1ccccc1)NS(=O)(=O)c1cccs1 (stereo not drawn) | i | i | i | i | nt | i | nt | nt | nt | nt
SMILES | KCNK9 inh | KCNK3 block | hERG protect | KCNQ1 inh | Cl transport mod | KCNQ1 pot | KCNQ1 inh valid | CHO Tl flux | KCNQ2 inh | KCNQ1-KCNE1 inh | others
Cc1c(Br)cnn1C(C)C(=O)N1CCN(c2ccccc2F)CC1 (stereo not drawn) | nt | i | nt | nt | nt | nt | nt | nt | nt | nt
Cc1ccsc1C(=O)OCc1csc(-c2ccccc2)n1 | -7.8 | i | i | 7 | i | i | 146 | i | 127% | + | KCNQ1 APC inh=i
N#Cc1ccccc1NC(=O)C1SC(=Nc2ccccc2)C(C(=O)Nc2ccc(Cl)cc2)=C1N (stereo not drawn) | i | i | i | 10 | i | i | 112 | i | 97% | 82% | KCNQ1 APC inh=i
S=C(NCCNC(=S)Nc1ccccc1Cl)Nc1ccccc1Cl | i | i | i | 7 | nt | i | 62 | i | 82% | i
O=c1c2nccnc2[nH]c(=S)n1Cc1ccccc1 | i | i | i | i | i | i | nt | nt | nt | nt
O=C(CNCCC1=CCCCC1)Nc1ccccc1N1CCCCC1 | i | i | i | 8 | i | i | 132 | 0.37 | 110% | 179%
C=CCNc1nc2ccccc2nc1NS(=O)(=O)c1ccc(Cl)cc1 | i | i | i | 6 | nt | i | 50 | i | 64% | i
Cc1cc2nc3c(=O)[nH]c(=S)[nH]c3nc2cc1NC(=O)C(F)(F)F | -7.2 | i | i | 11 | nt | i | 66 | 0.33 | i | 151%
N#CC1=C2SCN(c3ccccc3)CN2C(=O)CC1c1cccs1 (stereo not drawn) | i | i | i | i | i | i | nt | nt | nt | nt
O=C(O/N=C1\CCCCC1c1ccc([N+](=O)[O-])cc1[N+](=O)[O-])c1c(F)cccc1F (stereo not drawn) | i | i | i | i | nt | i | nt | nt | nt | nt
O=C(Nc1cccc(Cl)c1N1CCCC1)c1cc2ccccc2o1 | i | i | i | i | i | i | nt | nt | nt | nt
COc1ccc(-n2cc(-c3ccccc3)nc2SC)cc1 | i | i | i | 6 | i | i | 94 | i | 86% | 130% | KCNQ1 APC inh=i
CC(=O)c1ccc(S(=O)(=O)Nc2cc3c(cc2C(C)=O)OCO3)cc1 | i | i | i | i | i | i | nt | nt | nt | nt
CCC(NC(=O)Cn1cnc2c(=O)n(C)c(=O)n(C)c21)c1ccccc1 (stereo not drawn) | i | i | i | i | i | i | nt | nt | nt | nt
O=C(CCS(=O)(=O)c1ccc(Cl)cc1)Oc1ccc2c(c1)OCO2 | nt | i | nt | nt | i | nt | nt | nt | nt | nt
Cc1c(C(=O)Nc2nnc(C(F)(F)F)s2)oc2ccccc12 | i | i | i | 7 | nt | i | 69 | i | i | i
